Compound activity as filed in PubChem.
M1 antag: antagonists of rat M1 muscarinic receptor; Muscarinic acetylcholine receptor M1 (Rattus norvegicus), P08482; CHO-M1 cells, Fluo-4 calcium, ACh EC80 antagonist mode; active compounds read low; B-score at 10 µM; 64,000 compounds, 3.4% hits;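 active means calcium fluorescence response, raw or row-and-column corrected B-score, differing from the plate sample mean either way at a set confidence level, mostly lower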
M1 agonist: M1 muscarinic receptor agonists, primary screen, CHO-M1 cells, Fluo-4 calcium, agonist mode; Muscarinic acetylcholine receptor M1; Fluo-4 calcium fluorescence; active compounds read high; B-score at 10 µM; 64,000 compounds, 3% hits; AID 626, 2007;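 active means fluorescence rise, raw or as B-score row- and column-corrected plate score, outside the 99.7% band of its plate's samples, either direction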
HEK293 NFkB inh: inhibitors of PMA/ionomycin-induced NF-kB reporter, primary screen, antigen receptor NF-kB inhibitor project, cell-based, HEK-293 luciferase reporter, luminescence; HEK-293 NF-kB luciferase reporter; inhibition, % at 3 µM; 62,000 compounds, 0.21% hits;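 active means inhibition above the mean of all tested compounds plus 3 SD, cut at about 40% in these data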;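 further: 0% = stimulated DMSO wells and 100% = 10 µM reference inhibitor 5653914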
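Timing: 1 h pretreatment, 16 h stimulation, 37 °C; system: HEK-293 cells with stable firefly luciferase reporter driven by four HIV NF-kB elements; doses: 3 µM once, 0.30% DMSO; measured by: luciferase luminescence; control set: DMSO and 10 µM reference inhibitor; repeats: single test; reagent: PMA plus ionomycin mix as NF-kB-activating stimulus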
Her2 expr inh: inhibitors of Her2 protein expression, primary screen, SKBR-3 cells, AlphaScreen, 66K library. Receptor tyrosine-protein kinase erbB-2 (Homo sapiens), P04626. HER2 level % of control, % at 10 µM. AID 645, 2007. SKBR-3 HER2 protein level, 18-24 h; active compounds read low. 65,000 compounds, 0.69% hits;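 active means HER2 level under 5% of the carrier-only control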;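 further: 100% = DMSO carrier and 0% = 500 nM PU-H71 HSP90 inhibitor; lower value means stronger loss of Her2 protein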
Cdc25B block: inhibitors of Cdc25B phosphatase catalytic domain, primary screen, biochemical, OMFP fluorescence; M-phase inducer phosphatase 2 (Homo sapiens), P30305; recombinant Cdc25B, OMFP fluorescence Ex485/Em525; inhibition, %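 (compounds tested at 10 µM final in the well)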; 65,000 compounds, 0.1% hits; in the data active means inhibition above about 50%
MKP-1 inh: MKP-1 phosphatase inhibitors, primary screen, biochemical, in vitro; recombinant MKP-1, OMFP hydrolysis fluorescence; Dual specificity protein phosphatase 1 (Homo sapiens), P28562; 65,000 compounds, 0.15% hits; AID 374, 2006; inhibition, %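 (compounds tested at a single concentration somewhere between 10 and 100 µM)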;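 active means inhibition above about 50%, limit read from the data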;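 further: 0% = DMSO max control wells and 100% = wells with enzyme stopped by NaOH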
Target sequence (P28562 whole entry, looked up): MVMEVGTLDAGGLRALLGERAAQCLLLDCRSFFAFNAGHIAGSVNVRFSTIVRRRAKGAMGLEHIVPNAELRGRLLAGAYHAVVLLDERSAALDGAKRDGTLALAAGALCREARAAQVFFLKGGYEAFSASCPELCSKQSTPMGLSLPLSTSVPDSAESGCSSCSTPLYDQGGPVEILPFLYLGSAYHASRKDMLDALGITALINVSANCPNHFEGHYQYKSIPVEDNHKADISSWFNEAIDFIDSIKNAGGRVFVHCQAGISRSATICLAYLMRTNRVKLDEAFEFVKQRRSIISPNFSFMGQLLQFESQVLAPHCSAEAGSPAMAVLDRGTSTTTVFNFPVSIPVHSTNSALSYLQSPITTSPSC
Starred values were filed as active, the others as inactive; ? = inconclusive; / = no result shown. The list is not random: actives were taken first. Their share in the collection is about 6.8%.

SMILES	M1 antag	M1 agonist	HEK293 NFkB inh	Her2 expr inh	Cdc25B block	MKP-1 inh
O=C(CCCC1=NS(=O)(=O)c2ccccc2N1)N1CCN(c2ccc(Cl)cc2)CC1	-0.21	1.6	7	76	-7	13
CC1CCN(CCNC(=O)c2ccc3c(=O)n(CCc4ccccc4)c(=O)[nH]c3c2)CC1	0.17	-2*	11	96	0	-6
CCOC(=O)C1CCCN(c2nc3ccccc3nc2C(C#N)C(=O)NCc2ccccc2)C1 (configuration not stated)	0.026	21*	30	98	-4	-12
CCn1c(=O)c(C(C)=O)nc2ccccc21	0.43	-0.26	-3	97	6	18
COc1ccc(-c2cc(C(F)(F)F)n3nc(C(=O)N4CCCC4)cc3n2)cc1	1.8*	-0.72	8	103	-17	2
CCNc1nc(OCCNS(=O)(=O)c2cc(C)ccc2C)nc(N(C)C)n1	1.8*	-0.83	0	100	-2	7
Cc1ccc(CN2CCN(CC(=O)N3CCC(C(N)=O)CC3)C2=O)cc1	-0.042	0.84	3	88	70*	-1
CN1CCN(c2ccc(Cl)cc2NC(=O)c2ccc(S(=O)(=O)N3CCCCCC3)cc2)CC1	-0.4	-0.29	10	-6.0*	-17	24
O=C(Nc1cccc(NC(=O)c2nccc3ccccc23)c1)c1ccco1	0.66	1.2	7	67	-7	4
CCN1CCN(c2ncnc3c2cnn3-c2ccc(Cl)cc2)CC1	-1.4*	0.69	-5	120	-10	4
O=C(O)C1C2C=CC(C2)C1C(=O)NCc1ccccn1 (configuration not stated)	2.7*	0.7	15	84	-4	-19
Cc1cc(C)n(-c2c(F)c(F)c(CN3CCOCC3)c(F)c2F)n1	0.97	-0.55	20	-21*	-3	35
Cc1ccc(-c2nnc3c4ccccc4c(C)nn23)cc1S(=O)(=O)N1CCN(C)CC1	-0.36	2	8	38	2	24
O=C(CC1Nc2ccccc2NC1=O)NCc1cccnc1 (configuration not stated)	1.4*	1.2	11	95	9	2
O=c1[nH]c2ccsc2c(=O)n1-c1ccc(F)c(Cl)c1	1	0	18	216	-12	-8
CC(=O)Oc1ccc(CCC(C)OC(C)=O)cc1 (configuration not stated)	0.48	0.099	-2	110	-7	-1
CCOC(=O)c1cc(-c2ccco2)nc2c1c(C)nn2CCC#N	1.1*	0.37	6	90	4	8
O=C(CSc1c2c(nc3ccc(Cl)cc13)CCCC2)N1CCN(C(=O)c2ccco2)CC1	-1.2	2.3	2	-5.2*	22	32
COc1ccc2c(c1)-c1nc(NC(=O)c3ccco3)sc1CC2	1.5	0.5	/	64	-12	27
O=c1c2ccccc2nc(COc2ccccc2)n1/N=C/c1ccco1	-0.6	-0.05	0	117	-12	-22
COCC(C)n1c(C)cc(C(=O)COC(=O)c2c(NC(C)=O)sc(C)c2C)c1C (configuration not stated)	-0.38	-0.61	25	-11*	0	21
COc1ccc(C(=O)c2no[n+]([O-])c2C(=O)c2ccc(OC)cc2)cc1	-0.26	1.6	5	-22*	1	?
Cc1c(-c2cccs2)[n+](=O)c2c(n1[O-])CCCC2	0.021	-0.021	/	-31*	19	-23
COC(=O)c1ccccc1NC(=O)C1COc2ccccc2O1 (configuration not stated)	-0.067	0.5	/	168	-18	3
O=C(CSc1nc2ccccc2c(=O)[nH]1)Nc1ccc(S(=O)(=O)N2CCCC2)cc1	-0.44	0.36	5	114	0	53*
SMILES	M1 antag	M1 agonist	HEK293 NFkB inh	Her2 expr inh	Cdc25B block	MKP-1 inh
CC1CCCN(c2ncnc3c2cnn3-c2ccc(Cl)cc2)C1 (configuration not stated)	-0.18	-0.43	71*	42	-5	4
O=C(Cc1cccs1)N1CCCC(c2nc3c(nnn3Cc3ccccc3Cl)c(=O)[nH]2)C1 (configuration not stated)	-0.38	0.94	13	103	13	27
CCNC(=O)c1nc[nH]c1C(=O)NCC	1.1	0.37	0	-22*	-12	-18
O=C(O)C1Nc2c(C(=O)N3CCOCC3)cccc2C2C=CCC12 (configuration not stated)	1.8*	-0.24	3	147	18	37
CCOC(=O)CC(=O)CSc1nnc2sc3ccccc3n12	-0.046	-0.15	/	146	1	78*
CC(C)C(NC(=O)OC(C)(C)C)C(=O)N1CCCC1C(=O)NC(Cc1ccccc1)C(N)=O (configuration not stated)	0.0053	-0.3	4	101	12	3
O=C(CN(c1ccccc1F)S(=O)(=O)c1ccccc1)N1CCCCCC1	-0.046	1	/	137	7	8
CCC(=O)N1c2ccc(S(=O)(=O)CCC(=O)NC3CCCC3)cc2CC1C (configuration not stated)	0.042	-0.23	-7	148	-18	-11
CCCC(=O)Nc1ccc(N2CCN(C(=O)c3cccs3)CC2)cc1	0.35	2.2	1	107	-3	5
CCOC(=O)C1CCCN(C(=O)c2cn(C)c3ccc(S(=O)(=O)N(C)C)cc3c2=O)C1 (configuration not stated)	0.97*	0.22	8	108	-4	13
CC(C)CCNC(=O)Cn1c(NCCC(C)C)nc2c1c(=O)n(C)c(=O)n2C	1.3*	-1.3	10	97	-16	12
Cc1cccn2c(=O)c3cc(C(=O)NC(C)C)c(=N)n(Cc4ccncc4)c3nc12	/	/	3	80	4	-14
CSCC[C@H](NC(=O)NCc1ccc(F)cc1)C(=O)O	0.51	-1.3	3	-15*	3	-4
CCOc1ccc(NC(=O)c2cccc3c2C(=O)N(Cc2cccnc2)C3)cc1	0.35	-0.12	-2	181	5	8
O=C(CN1CCC(c2nc3ccccc3s2)CC1)NCc1cccs1	-1.1	-0.3	10	-13*	-7	-4
COc1cc(S(=O)(=O)N2CCN(C(=O)c3ccccc3F)CC2)c(OC)cc1NC(C)=O	0.33	0.25	-1	84	3	-21
CC(=O)Nc1ccc(Nc2nc(C)nc3c2oc2ccccc23)cc1	/	/	21	92	-14	9
Cc1ccc(S(=O)(=O)NCCCN2CCOCC2)cc1C	-0.38	-1.1	9	143	1	4
CCCCCn1c(CN2CCCCC2C)nc2c1c(=O)n(C)c(=O)n2C (configuration not stated)	-1.1	-0.46	6	79	-20	3
